{"source": "ChEMBL document CHEMBL4316598", "about": "“Synthesis, antiproliferative and apoptosis induction potential activities of novel bis(indolyl)hydrazide-hydrazone derivatives” (Bioorg Med Chem, 2019)", "key": {"[1]": {"tested_on": "MCF7", "assay": "Induction of apoptosis in human MCF7 cells assessed as change in Bcl-2 level at 1 to 3 uM after 24 hrs by Western blot analysis", "format": "functional, cell-based", "outline": "(§1)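 Cells were treated at 1, 3 and 5 µM for 24 h at 37 °C. Lysis was in ice-cold Triton X-100 buffer with protease and phosphatase inhibitors; nuclear proteins were extracted separately. Protein was quantified by BCA. Lysates were separated by electrophoresis, transferred to nitrocellulose and blocked in non-fat milk for 1 h. Primary antibody was applied overnight at 4 °C and secondary for 1 h at 28 °C. Detection was by enhanced chemiluminescence.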"}, "[2]": {"organism": "Homo sapiens", "assay": "Inhibition of PKA phosphorylation (unknown origin) at 50 uM after 5 to 60 mins by bioluminescence assay relative to control", "outline": "(§2)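 Kinase activity measured with compound at 1, 5, 10 and 50 μM, using a Kinase Reaction Rate Kit. Phosphorylation was followed by bioluminescent monitoring of ATP consumption, with light read at 5 min and 1 h. Staurosporine served as positive control. Data given as % kinase inhibition (% of control activity), from two separate experiments.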"}, "[3]": {"tested_on": "HeLa", "assay": "Induction of apoptosis in human HeLa cells assessed as necrotic cells at 1 uM after 12 hrs by annexin-V FITC/propidium iodide staining based flow cytometric analysis relative to control", "format": "functional", "outline": "(§3)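 Cells were grown in DMEM with 10% heat-inactivated FBS at 37 °C and 5% CO₂, then plated at 500,000 cells/well in 24-well plates. They were treated from a DMSO stock (DMSO ≤0.1%) for 8, 12 or 16 h. After a PBS wash, cells were resuspended in binding buffer (10 mM HEPES pH 7.4, 2.5 mM CaCl₂, 140 mM NaCl, 0.1% BSA), stained 40 min with FITC-annexin V, then with PI, and run on the flow cytometer immediately. Values are the mean of three independent experiments.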"}, "[4]": {"tested_on": "HeLa", "assay": "Induction of cell cycle arrest in human HeLa cells at 1 uM after 16 hrs by propidium iodide/RNase A staining based FACS analysis", "format": "functional", "outline": "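Cells were seeded at 1 million cells/mL in 24-well plates and grown to 70% confluence. They were exposed at 1 µM for 16 h, washed in cold PBS, fixed in absolute ethanol and stored at −20 °C. Staining was with RNase A (20 µg/mL final) and PI (50 µg/mL final) for 30 min at 37 °C in the dark. Results are given as the percentage of cells in each cell-cycle phase by FACS.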"}, "[5]": {"target": "T1, c-Jun N-terminal kinase, JNK (Homo sapiens) (UniProt P45983+P53779+P45984)", "assay": "Activation of JNK phosphorylation in human HeLa cells assessed as increase in ratio of phosphorylated JNK to total JNK level at 5 uM in presence of JNK inhibitor SP600125 by ELISA", "format": "cell-based", "outline": "(§4)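 Cell-based ELISA: HeLa or MCF-7 cells (20×10^3/well) grown overnight at 37 °C, 5% CO2, treated with 5 μM, then fixed and blocked. Probed with rabbit anti-total and anti-phospho P38, JNK or ERK1/2 (1:100), then HRP anti-rabbit IgG. Result is the phospho/total ratio; inhibitor arms use […], […] or SP600125. n=3.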"}, "[6]": {"tested_on": "MCF7", "assay": "Induction of apoptosis in human MCF7 cells assessed as early apoptotic cells at 1 uM after 16 hrs by annexin-V FITC/propidium iodide staining based flow cytometric analysis relative to control", "format": "functional", "outline": "as §3"}, "[7]": {"tested_on": "MCF7", "assay": "Induction of apoptosis in human MCF7 cells assessed as late apoptotic cells at 1 uM after 8 hrs by annexin-V FITC/propidium iodide staining based flow cytometric analysis relative to control", "format": "functional", "outline": "as §3"}, "[8]": {"tested_on": "MCF7", "assay": "Induction of apoptosis in human MCF7 cells assessed as necrotic cells at 1 uM after 12 hrs by annexin-V FITC/propidium iodide staining based flow cytometric analysis relative to control", "format": "functional", "outline": "as §3"}, "[9]": {"target": "T2, MAP kinase p38 (Homo sapiens) (UniProt O15264+Q15759+Q16539+P53778)", "assay": "Activation of MAPK p38 phosphorylation in human HeLa cells assessed as increase in ratio of phosphorylated p38 to total p38 level at 5 uM by ELISA", "format": "cell-based", "outline": "as §4"}, "[10]": {"target": "T2, MAP kinase p38 (Homo sapiens)", "assay": "Activation of MAPK p38 phosphorylation in human MCF7 cells assessed as increase in ratio of phosphorylated p38 to total p38 level at 5 uM in presence of p38 kinase inhibitor […] by ELISA", "format": "cell-based", "outline": "as §4"}, "[11]": {"tested_on": "HeLa", "assay": "Induction of apoptosis in human HeLa cells assessed as effect on Mcl-1 long level at 1 to 3 uM after 24 hrs by Western blot analysis", "format": "functional, cell-based", "outline": "as §1"}, "[12]": {"tested_on": "MCF7", "assay": "Induction of ERK/MAPK signal transduction pathway in human MCF7 cells assessed as increase in p53 phosphorylation", "format": "cell-based"}, "[13]": {"organism": "Homo sapiens", "assay": "Inhibition of PKA phosphorylation (unknown origin) after 5 to 60 mins by bioluminescence assay", "outline": "as §2"}, "[14]": {"tested_on": "HeLa", "assay": "Induction of apoptosis in human HeLa cells assessed as change in Bid level at 1 to 3 uM after 24 hrs by Western blot analysis", "format": "functional, cell-based", "outline": "as §1"}, "[15]": {"tested_on": "MCF7", "assay": "Induction of ERK/MAPK signal transduction pathway in human MCF7 cells assessed as increase in c-fos level", "format": "cell-based"}, "[16]": {"tested_on": "HeLa", "assay": "Induction of caspase-dependent apoptosis in human HeLa cells assessed as activation of caspase-9 at 1 to 3 uM after 24 hrs by Western blot analysis", "format": "functional, cell-based", "outline": "as §1"}, "[17]": {"tested_on": "HeLa", "assay": "Induction of nitric oxide production in human HeLa cells at 5 uM measured over 8 hrs by Griess reaction based assay relative to control", "format": "functional", "outline": "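Cells seeded at 2×10^6 cells/well for 12 h, then exposed to 1, 5 and 10 μM compound for 8 h at 37 °C. Culture supernatant mixed with Griess reagent (0.002% N-1-naphthyl-ethylenediamine dihydrochloride, 0.5% sulfanilic acid, 14% glacial acetic acid). Nitrite read by absorbance at 550 nm and compared with vehicle group.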"}, "[18]": {"tested_on": "MCF7", "assay": "Cytotoxicity against human MCF7 cells assessed as reduction in cell viability after 4 hrs by MTT assay", "format": "functional, cell-based", "outline": "(§5)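 MTT: 10,000–20,000 cells/well attached for 16 h, then washed twice with serum-free RPMI. Treated with 1–200 µM for 4 h, 3 parallel runs per concentration. MTT added for 2 h; medium partly removed and isopropanol added. A590 read. Viability = (A treated − A doxorubicin)/(A medium − A doxorubicin)×100. Mean of three experiments, triplicate wells each.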"}, "[19]": {"tested_on": "HeLa", "assay": "Induction of apoptosis in human HeLa cells assessed as viable cells at 1 uM after 16 hrs by annexin-V FITC/propidium iodide staining based flow cytometric analysis relative to control", "format": "functional", "details": "read-out: Activity", "outline": "as §3"}, "[20]": {"target": "T1, c-Jun N-terminal kinase, JNK (Homo sapiens)", "assay": "Activation of JNK phosphorylation in human MCF7 cells assessed as increase in ratio of phosphorylated JNK to total JNK level at 5 uM in presence of JNK inhibitor SP600125 by ELISA", "format": "cell-based", "outline": "as §4"}, "[21]": {"tested_on": "HeLa", "assay": "Induction of apoptosis in human HeLa cells assessed as late apoptotic cells at 1 uM after 16 hrs by annexin-V FITC/propidium iodide staining based flow cytometric analysis relative to control", "format": "functional", "outline": "as §3"}, "[22]": {"tested_on": "Detroit 562", "assay": "Cytotoxicity against human Detroit 562 cells assessed as reduction in cell viability after 4 hrs by MTT assay", "format": "functional, cell-based"}, "[23]": {"tested_on": "A549", "assay": "Cytotoxicity against human A549 cells assessed as reduction in cell viability after 4 hrs by MTT assay", "format": "functional, cell-based", "outline": "as §5"}}, "note": "Activity calls are given as the source filed them. The rule behind the calls is not given here."}
{"smiles": "Cn1cc(/C=N\\NC(=O)c2cn(C)c3ccc(Br)cc23)c2ccccc21", "values": [{"measurement": "Activity", "setting": "[1]", "result": "inactive"}, {"measurement": "inhibition", "setting": "[2]", "result": 45, "unit": "%"}, {"measurement": "Activity", "setting": "[3]", "result": 0.3, "unit": "%"}, {"measurement": "Activity", "setting": "[4]", "result": "inactive"}, {"measurement": "Activity", "setting": "[5]", "result": "inactive"}, {"measurement": "Activity", "setting": "[6]", "result": 16.41, "unit": "%"}, {"measurement": "Activity", "setting": "[7]", "result": 4.01, "unit": "%"}, {"measurement": "Activity", "setting": "[8]", "result": 2.61, "unit": "%"}, {"measurement": "Activity", "setting": "[9]", "result": "Active"}, {"measurement": "Activity", "setting": "[10]", "result": "inactive"}, {"measurement": "Activity", "setting": "[11]", "result": "inactive"}, {"measurement": "Activity", "setting": "[12]", "result": "Active"}, {"measurement": "inhibition", "setting": "[13]", "result": "Dose-dependent effect"}, {"measurement": "Activity", "setting": "[14]", "result": "inactive"}, {"measurement": "Activity", "setting": "[15]", "result": "Active"}, {"measurement": "Activity", "setting": "[16]", "result": "inactive"}, {"measurement": "Activity", "setting": "[17]", "result": 42.4, "unit": "%"}, {"measurement": "Activity", "setting": "[18]", "result": "Dose-dependent effect"}, {"measurement": "IC50", "setting": "[18]; Homo sapiens, MCF7, 4 h, read-out: IC50", "result": 1.19, "unit": "µM"}, {"measurement": "viability at 1 µM", "setting": "[19]", "result": 14.3, "unit": "%"}, {"measurement": "Activity", "setting": "[20]", "result": "inactive"}, {"measurement": "Activity", "setting": "[21]", "result": 71.74, "unit": "%"}, {"measurement": "Activity", "setting": "[22]", "result": "Dose-dependent effect"}, {"measurement": "IC50", "setting": "[22]; Detroit 562, 4 h", "result": 22.7, "unit": "µM"}, {"measurement": "Activity", "setting": "[23]", "result": "Dose-dependent effect"}, {"measurement": "IC50", "setting": "[23]; Homo sapiens, A549, 4 h, read-out: IC50", "result": "0.793 to 5.49", "unit": "µM"}]}
